Data reported in ChEMBL document CHEMBL5303300, “EUbOPEN Chemogenomics Library - Multiplex” (2023).
Where “and” joins values, the source holds several entries; their conditions need not be identical. Equal values may be shown once.

Assays:
Format in all cases: toxicity, cell-based
HEK-293T = test: Multiplex assay against HEK293T; settings: human, 10 µM, compound concentration 10 uM, number of replicates 2
Outline: (§1)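 Live cells were stained at seeding with Hoechst33342, BioTracker Green Microtubule Cytoskeleton Dye, MitoTracker Red and Annexin V Alexa Fluor 680, then imaged on a CQ1 microscope at 37°C and 5% CO2 after compound addition. CellPathfinder machine-learning gating split cells into Hoechst high-intensity objects or normal cells. Normal cells were split into healthy, pyknosed or fragmented nuclei, and pyknosed cells into mitotic or apoptotic. Tubulin, mitochondrial-mass and membrane-permeability phenotypes are per cents of healthy-nucleus cells.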

U2OS = test: Multiplex assay against U2OS; settings: human, 10 µM, compound concentration 10 uM, number of replicates 2; outline: as §1
Fibroblast = test: Multiplex assay against human fibroblast; settings: 10 µM, compound concentration 10 uM, number of replicates 2; outline: as §1

## CC(=O)O[C@H]1C(=O)[C@@]2(C)[C@H]([C@H](OC(=O)c3ccccc3)[C@]3(O)C[C@H](OC(=O)[C@H](O)[C@@H](NC(=O)c4ccccc4)c4ccccc4)C(C)=C1C3(C)C)[C@]1(OC(C)=O)CO[C@@H]1C[C@@H]2O [PACLITAXEL]
HEK-293T; 12 h
  Population Apoptotic (%): 60% and 50% and 49% and 45%
  Population Fragmented Nuclei (%): 3% and 1% and 2%
  Population Healthy Nuclei (%): 74% and 80% and 77%
  Population Hoechst High Intensity Objects (%): 6% and 9% and 5% and 7%
  Population Membrane Permeable-Phenotype (%): 0%
  Population Mitochondria Different-Phenotype (%): 48% and 39% and 43% and 50%
  Population Mitotic Cells (%): 39% and 49% and 50% and 54%
  Population Normal (%): 93% and 90% and 94% and 92%
  Population Pyknosed Nuclei (%): 22% and 17% and 20%
  Population Tubulin-Different-Phenotype (%): 52% and 56% and 58% and 57%
  Total Cell Count: 418 and 518 and 523 and 401
HEK-293T; 24 h
  Population Apoptotic (%): 65% and 51% and 71% and 68%
  Population Fragmented Nuclei (%): 3% and 4% and 2%
  Population Healthy Nuclei (%): 81% and 82% and 77%
  Population Hoechst High Intensity Objects (%): 9% and 12% and 10% and 8%
  Population Membrane Permeable-Phenotype (%): 0%
  Population Mitochondria Different-Phenotype (%): 45% and 43% and 58%
  Population Mitotic Cells (%): 35% and 48% and 28% and 31%
  Population Normal (%): 90% and 87% and 89% and 91%
  Population Pyknosed Nuclei (%): 15% and 14% and 18%
  Population Tubulin-Different-Phenotype (%): 56% and 47%
  Total Cell Count: 442 and 490 and 384 and 517
HEK-293T; 48 h
  Population Apoptotic (%): 71% and 81% and 64% and 73%
  Population Fragmented Nuclei (%): 3% and 2% and 4%
  Population Healthy Nuclei (%): 88% and 89% and 84% and 83%
  Population Hoechst High Intensity Objects (%): 11% and 9%
  Population Membrane Permeable-Phenotype (%): 0%
  Population Mitochondria Different-Phenotype (%): 44% and 41% and 50%
  Population Mitotic Cells (%): 28% and 18% and 35% and 26%
  Population Normal (%): 88% and 90%
  Population Pyknosed Nuclei (%): 7% and 10% and 13%
  Population Tubulin-Different-Phenotype (%): 59% and 58% and 62%
  Total Cell Count: 478 and 469 and 500 and 350
U2OS; 12 h
  Population Apoptotic (%): 75% and 81% and 77%
  Population Healthy Nuclei (%): 47% and 63% and 72% and 76%
  Population Hoechst High Intensity Objects (%): 0%
  Population Membrane Permeable-Phenotype (%): 6% and 3% and 4%
  Population Mitochondria Different-Phenotype (%): 12% and 10% and 16% and 15%
  Population Mitotic Cells (%): 25% and 18% and 22%
  Population Normal (%): 100% and 99%
  Population Pyknosed Nuclei (%): 11% and 18% and 15% and 13%
  Population Tubulin-Different-Phenotype (%): 33% [middle of 4 runs]
U2OS; 24 h
  Population Apoptotic (%): 72% and 57% and 74% and 78%
  Population Healthy Nuclei (%): 33% and 55% and 66% and 65%
  Population Hoechst High Intensity Objects (%): 2% and 0%
  Population Membrane Permeable-Phenotype (%): 7% and 3%
  Population Mitochondria Different-Phenotype (%): 27% [middle of 4 runs]
  Population Mitotic Cells (%): 27% and 42% and 26% and 21%
  Population Normal (%): 97% and 100% and 99%
  Population Pyknosed Nuclei (%): 26% and 25% and 20%
  Population Tubulin-Different-Phenotype (%): 21% and 19% and 36%
U2OS; 48 h
  Population Apoptotic (%): 77% and 76% and 90% and 93%
  Population Healthy Nuclei (%): 33% and 30% and 56% and 60%
  Population Hoechst High Intensity Objects (%): 0%
  Population Mitochondria Different-Phenotype (%): 38% and 42% and 41%
  Population Normal (%): 100% and 99%
  Population Pyknosed Nuclei (%): 35% and 28% and 32%
  Population Tubulin-Different-Phenotype (%): 33% and 28% and 32% and 41%
Fibroblast; 12 h
  Population Apoptotic (%): 50% and 51% and 43% and 57%
  Population Fragmented Nuclei (%): 18% and 14% and 8% and 16%
  Population Healthy Nuclei (%): 60% and 57% and 66%
  Population Hoechst High Intensity Objects (%): 0%
  Population Membrane Permeable-Phenotype (%): 2% and 1%
  Population Mitochondria Different-Phenotype (%): 4% and 1% and 2% and 7%
  Population Mitotic Cells (%): 50% and 48% and 56% and 42%
  Population Normal (%): 100% and 99%
  Population Pyknosed Nuclei (%): 21% and 28% and 24% and 17%
  Population Tubulin-Different-Phenotype (%): 14% and 15% and 13%
Fibroblast; 24 h
  Population Apoptotic (%): 68% and 71% and 75% and 53%
  Population Fragmented Nuclei (%): 14% and 11% and 18%
  Population Healthy Nuclei (%): 61% and 56% and 63%
  Population Hoechst High Intensity Objects (%): 0%
  Population Membrane Permeable-Phenotype (%): 0% and 2% and 1%
  Population Mitochondria Different-Phenotype (%): 4% and 10% and 7% and 8%
  Population Mitotic Cells (%): 31% and 28% and 24% and 46%
  Population Normal (%): 100% and 99%
  Population Pyknosed Nuclei (%): 23% and 28% and 25% and 19%
Fibroblast; 48 h
  Population Apoptotic (%): 92% and 82% and 86% and 71%
  Population Fragmented Nuclei (%): 23% and 16% and 19% and 22%
  Population Healthy Nuclei (%): 60% and 62% and 63%
  Population Hoechst High Intensity Objects (%): 0%
  Population Membrane Permeable-Phenotype (%): 1% and 7% and 3%
  Population Mitochondria Different-Phenotype (%): 6% and 9% and 7%
  Population Normal (%): 100% and 99%
  Population Pyknosed Nuclei (%): 15% and 20% and 16%
  Population Tubulin-Different-Phenotype (%): 14% and 19% and 11% and 10%
